Arr AP2 block: inhibitors of beta-arrestin/AP2 binding, primary screen, biochemical, GPCR trafficking, flow cytometry | beta-arrestin 1 C-terminal peptide binding to AP2 beta2-adaptin appendage (human) | FITC-arrestin peptide / GST-AP2 beads; AP2 beta2 appendage carries R879A mutation | inhibition, % at 10 µM | 0.31% of 340,000 active | AID 504490, 2011;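 active means inhibition above a set limit, near 3 SD of compounds lacking own fluorescence, cut at about 54% in these data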
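Test system: GST-tagged AP2 beta2-adaptin appendage (R879A) on 4 µm glutathione beads; also added: fluorescein-tagged arrestin peptide at 50 nM final; timing: 12 min plus 1 h, RT; signal: flow cytometry, FL1 (488/535 nm); read-out: percent drop in bead-associated FITC signal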
ABCB6 inh MLPCN: ABCB6 transporter inhibitors, primary screen, K562-ABCB6 cells, flow cytometry, MLPCN library; ATP-binding cassette sub-family B member 6 (Homo sapiens), Q9NP58; K562-ABCB6 porphyrin accumulation, 1 h; stronger effect = lower value; fluorescence ratio to DMSO, % at 10 µM; 0.19% of 360,000 active; AID 602162, 2011;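 active means fluorescence ratio to DMSO below 75%, the collection mean minus 3 SD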;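 further: signal is porphyrin accumulated inside mitochondria; lower ratio means ABCB6 inhibition with less porphyrin fluorescence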
hiPSC survival: enhancers of single-cell hiPSC survival, primary screen, ATPlite luminescence. survival enhancement, % at 20 µM. 0.044% of 360,000 active. 100% = ROCK inhibitor wells, 0% = DMSO; in the data active means survival enhancement above about 18%;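 further: cells exposed to compounds for 16 hours before the ATP read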
PG9 binder: binders of HIV-1 gp120 antibody PG9, primary screen, biochemical, TR-FRET; 0.43% of 360,000 active; TR-FRET gp120-PG9 antibody binding; inhibition, % at 6.7 µM; HIV-1 gp120 / PG9 antibody interaction; in the data active means inhibition above about 8.5%
Arr AP2 CP1: inhibitors of arrestin peptide binding to AP2, confirmation, biochemical, cherry pick 1, flow cytometry beads | AID 504908, 2011 | shares compounds with Arr AP2 block | 2% of 1,300 active | GST-AP2 beads, FITC arrestin peptide binding; GST-fused beta2-adaptin appendage, R879A mutant | inhibition, % at 10 µM;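 active means inhibition above a set limit, roughly 3 SD of non-fluorescent compound noise, cut at about 38% in these data; inactive means inhibition at or below that limit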;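 further: loss of bead fluorescence from 50 nM FITC arrestin peptide bound to appendage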
Target sequence (P63010 whole entry, looked up, the tested form may be a part, one chain of several): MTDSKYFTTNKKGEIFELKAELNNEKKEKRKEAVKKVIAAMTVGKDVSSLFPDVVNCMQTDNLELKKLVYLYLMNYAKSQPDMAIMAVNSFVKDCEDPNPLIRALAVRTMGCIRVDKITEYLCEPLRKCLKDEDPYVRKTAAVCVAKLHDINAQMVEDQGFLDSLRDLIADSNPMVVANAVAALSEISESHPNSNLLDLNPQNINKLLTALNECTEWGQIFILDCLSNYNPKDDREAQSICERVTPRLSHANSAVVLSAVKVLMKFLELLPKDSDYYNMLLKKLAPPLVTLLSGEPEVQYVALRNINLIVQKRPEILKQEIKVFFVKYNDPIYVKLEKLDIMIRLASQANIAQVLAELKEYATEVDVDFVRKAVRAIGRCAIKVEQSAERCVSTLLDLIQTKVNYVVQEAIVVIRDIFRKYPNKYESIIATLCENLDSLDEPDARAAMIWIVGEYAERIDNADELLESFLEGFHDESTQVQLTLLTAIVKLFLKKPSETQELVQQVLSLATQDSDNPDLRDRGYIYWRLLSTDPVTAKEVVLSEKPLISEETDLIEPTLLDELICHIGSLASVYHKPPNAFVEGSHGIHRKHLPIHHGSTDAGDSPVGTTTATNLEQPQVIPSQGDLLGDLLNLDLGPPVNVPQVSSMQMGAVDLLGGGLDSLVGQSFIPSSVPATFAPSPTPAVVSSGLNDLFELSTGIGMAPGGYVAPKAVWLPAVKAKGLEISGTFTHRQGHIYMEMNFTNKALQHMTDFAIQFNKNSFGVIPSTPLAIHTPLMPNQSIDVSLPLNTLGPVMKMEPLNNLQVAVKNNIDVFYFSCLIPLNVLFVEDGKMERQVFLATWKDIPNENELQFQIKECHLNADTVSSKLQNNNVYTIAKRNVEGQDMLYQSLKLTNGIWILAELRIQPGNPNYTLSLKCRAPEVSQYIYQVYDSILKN
GST-FITC bead: GST-fluorescein capture on glutathione beads, confirmation, artefact control for arrestin-AP2 inhibitor project, biochemical, cherry pick 1, flow cytometry; GST-fluorescein binding to GSH beads, fluorescence, counter-screen; shares compounds with Arr AP2 block; 2% of 1,300 active; inhibition, % at 10 µM;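 active means inhibition above 50%, about 3 SD of the inhibition seen with non-fluorescent compounds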;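 further: fluorescein maleimide labelled GST captured on 4 micron glutathione beads; higher means more loss of bead fluorescence from quenching or blocked binding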
Of the large screens only hits and unclear results are named; the others gave an inactive call (follow-up assays come after a bar, where shown). Only some compounds are listed: those with a hit (about 0.89% of all), similar ones and a draw of the others.

CC(C)Cc1nnc(NS(=O)(=O)c2ccccc2)s1	none (no result: Arr AP2 block)
CCN(CC)S(=O)(=O)c1cccc(C(=O)N/N=C/c2cc(OC)c(O)c(OC)c2)c1	Arr AP2 block 60 | Arr AP2 CP1 inactive | GST-FITC bead inactive
Cc1ccc(C)c2sc(NC(=O)C3CC3)nc12	none
COc1cc2c(cc1NC(=O)Nc1ccc(F)cc1)oc1ccccc12	none | Arr AP2 CP1 inactive | GST-FITC bead inactive
CCOC(=O)C1CSCCS(=O)(=O)N1Cc1cccc(F)c1 (stereo not given)	none (no result: Arr AP2 block, ABCB6 inh MLPCN, hiPSC survival)
COc1cccc(OC)c1C(=O)Nc1cc(C)nn1-c1nc2ccccc2[nH]1	none | Arr AP2 CP1 inactive | GST-FITC bead inactive
CCCc1ccc(-c2cc(NC(=O)Cc3c(C)[nH]c4ccccc34)ccc2N(C)c2cccnc2)cc1	none (no result: Arr AP2 block, ABCB6 inh MLPCN, hiPSC survival)
COc1ccc(NC(=O)/C(=C/c2cccnc2)NC(=O)c2cccs2)cc1	Arr AP2 block 65.8 | Arr AP2 CP1 inactive | GST-FITC bead inactive
COc1ccc(CN(Cc2cc3cc4c(cc3[nH]c2=O)OCO4)C(=O)NC2CCCCC2)cc1	none | Arr AP2 CP1 inactive | GST-FITC bead inactive
Cc1cccc(/C=C/c2onc(C)c2S(=O)(=O)N2CCC(C(=O)N3CCCCC3)CC2)c1	Arr AP2 block 54.9 (no result: PG9 binder) | Arr AP2 CP1 inactive | GST-FITC bead inactive
CCOC(=O)c1c(-c2cccs2)csc1NC(=O)CN1CC(C)OC(C)C1 (stereo not given)	Arr AP2 block 72 | Arr AP2 CP1 inactive | GST-FITC bead inactive
C=CCNc1nc(C(=O)OC(C)C(=O)c2ccc(C)cc2)cs1 (stereo not given)	Arr AP2 block 57 | Arr AP2 CP1 inactive | GST-FITC bead inactive
COc1ccc(/C=C(\C#N)C(=O)OCC(=O)NCc2ccccc2)cc1	none
CCOC(=O)c1c(C)[nH]c(=S)c(C#N)c1-c1ccc(OC)cc1	none
CCCS(=O)(=O)N1CCCC(C(=O)NCC2CCCO2)C1 (stereo not given)	Arr AP2 block 80 | Arr AP2 CP1 inactive | GST-FITC bead inactive
CCOC(=O)C1=C(COC(=O)COc2ccc(Br)cc2)NC(=O)NC1C (stereo not given)	none | Arr AP2 CP1 inactive | GST-FITC bead inactive
CC(=O)N/N=C\c1ccccc1OC/C=C/c1ccccc1	Arr AP2 block 58 | Arr AP2 CP1 inactive | GST-FITC bead inactive
Cn1c(Cl)c(/C=N/OC(=O)c2ccccc2Cl)c2ccccc21	Arr AP2 block 54 | Arr AP2 CP1 inactive | GST-FITC bead inactive
CC(=O)N1CCN(c2ccc(N3CCN(C(C)=O)[C@@H](C)C3)c(C)c2)[C@@H](C)C1	none (no result: Arr AP2 block, ABCB6 inh MLPCN, hiPSC survival)
CCSc1nc(N2CCOCC2)c2c(c1C#N)CC(C)(C)N(C)C2	Arr AP2 block 54 | Arr AP2 CP1 inactive | GST-FITC bead inactive
Cc1ccc(CN2CC(N3CCC[C@@H]3C)CS2(=O)=O)cc1 (stereo not given in full)	none (no result: Arr AP2 block, ABCB6 inh MLPCN, hiPSC survival)
CCCCCCC12C(=Cc3cc(C)ccc31)c1ccccc1C(CC(=O)NCc1ccccc1)N2C(=O)OC (stereo not given)	none (no result: Arr AP2 block, ABCB6 inh MLPCN, hiPSC survival)
COC(=O)c1cc(NC(=O)Nc2cccc(Cl)c2)ccc1Cl	none
O=C1Nc2ccc(NS(=O)(=O)c3cccs3)c3cccc1c23	Arr AP2 block 96 | Arr AP2 CP1 inactive | GST-FITC bead inactive
Cc1ccccc1NC(=O)COC(=O)/C=C/c1cccc(C(F)(F)F)c1	none
CCOC(=O)CNC(=O)CSc1nc(-c2ccc(OC)cc2)ns1	none
Cc1cccc(C(=O)N/C(=C/c2ccco2)C(=O)N2CCCCCC2)c1	Arr AP2 block 66 | Arr AP2 CP1 inactive | GST-FITC bead inactive
O=C(C(=O)N1CCN(S(=O)(=O)c2cccc(C(F)(F)F)c2)CC1)c1cccc(C(F)(F)F)c1	none (no result: Arr AP2 block, ABCB6 inh MLPCN, hiPSC survival)
CC12CCC(=O)N1C(C(=O)OCC(=O)Nc1ccc(C(F)(F)F)cc1)CS2 (stereo not given)	none | Arr AP2 CP1 inactive | GST-FITC bead inactive
CC(C)CNc1cccc2c1S(=O)(=O)N(Cc1cccc(F)c1)[C@@H](C)[C@H](c1ccccc1)O2	none (no result: Arr AP2 block, ABCB6 inh MLPCN, hiPSC survival)
Cc1occc1C(=O)NCc1cccs1	Arr AP2 block 78 | Arr AP2 CP1 inactive | GST-FITC bead inactive
O=C(Nc1ccc2c(c1)OCCO2)c1coc2ccccc2c1=O	Arr AP2 block 89 | Arr AP2 CP1 inactive | GST-FITC bead inactive
COC(=O)c1sccc1NC(=O)c1ccccc1C(=O)O	none
O=C(NCCOc1ccccc1)c1cc(C(=O)NCCOc2ccccc2)cc([N+](=O)[O-])c1	none
COc1ccc2nc(Cl)c(/C=N/Nc3ccccn3)cc2c1	Arr AP2 block 59 | Arr AP2 CP1 inactive | GST-FITC bead inactive
CC(C)(C)c1ccccc1OCC(=O)NCc1ccccc1	Arr AP2 block 64 | Arr AP2 CP1 inactive | GST-FITC bead inactive
Cc1cccc2nc(Cn3c(=O)n(CCC(=O)NCc4ccco4)c(=O)c4sccc43)cc(=O)n12	none
CN(C)C(CNC(=O)CNC(=O)c1ccc2ccccc2c1)c1ccccc1 (stereo not given)	Arr AP2 block 59 | Arr AP2 CP1 inactive | GST-FITC bead inactive
O=C1CC(C(=O)O)C(c2ccccc2)c2ccccc21 (stereo not given)	Arr AP2 block 55 | Arr AP2 CP1 inactive | GST-FITC bead inactive
COc1ccc(-c2csc(NC(=O)CN3C(=O)NC4(CCCC4)C3=O)n2)cc1	none
CC(C)(C)c1ccc(CC(=O)N2CCC2(C)C(=O)NS(=O)(=O)c2cccc(OC(F)F)c2)cc1 (stereo not given)	none (no result: Arr AP2 block)
COc1ccccc1C(=O)COC(=O)c1cc(=O)[nH]c2ccccc12	none
CC(=O)N(C)c1ccc(NC(=O)c2ccc([N+](=O)[O-])cc2Cl)cc1	Arr AP2 block 69 | Arr AP2 CP1 inactive | GST-FITC bead inactive
Nc1nc2c(ncn2[C@@H]2O[C@H](C(=O)N[C@@H](Cc3ccccc3)C(=O)NCc3ccc4c(c3)OCO4)[C@@H](O)[C@H]2O)c(=O)[nH]1	none (no result: Arr AP2 block, ABCB6 inh MLPCN, hiPSC survival)
CN(C)c1ccc(/C=N/NC(=O)C(O)(c2ccccc2)c2ccccc2)o1	Arr AP2 block 61 | Arr AP2 CP1 inactive | GST-FITC bead inactive
COc1ccc(/C=C/C(=O)c2ccccc2)cc1COc1ccccc1F	Arr AP2 block 56 | Arr AP2 CP1 inactive | GST-FITC bead inactive
CC(C)[C@H](NC(=O)c1ccco1)C(=O)N1CCC[C@H]1C(=O)NCc1ccccc1	none (no result: Arr AP2 block, ABCB6 inh MLPCN, hiPSC survival)
CCc1ccc(C(=O)COC(=O)c2cc([N+](=O)[O-])ccc2NCCO)cc1	Arr AP2 block 57 | Arr AP2 CP1 inactive | GST-FITC bead inactive

Source: PubChem
